ChEMBL document CHEMBL4007413, “Replacing d-Glucosamine with Its l-Enantiomer in Glycosylated Antitumor Ether Lipids (GAELs) Retains Cytotoxic Effects against Epithelial Cancer Cells and Cancer Stem Cells” (J Med Chem, 2017)
Calls of active or inactive are those of the source.

Legend:
BT-474 [1] = assay: Cytotoxicity against human BT474 cells assessed as cell death at 2 to 25 times CC50 after 48 hrs by MTS assay; format: functional
Procedure, shortened: (§1)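 Equal numbers of cells were plated. After 24 h they were exposed to compounds (0–30 µM) for 48 h, then given MTS reagent (20% v/v) for 1–4 h. OD490 was read against cell-free blank wells; mean ± SD of 6 determinations. Media: BT-474 in DMEM/F12 + 10% FBS; DU-145, JIMT-1 and MDA-MB-231 in DMEM + 10% FBS; MiaPaCa-2 in DMEM + 10% FBS + 2.5% horse serum; PC-3 in F12K + 10% FBS; all with penicillin/streptomycin.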

PC-3 [2] = assay: Cytotoxicity against human PC3 cells assessed as cell death at 2 to 25 times CC50 after 48 hrs by MTS assay; format: functional; procedure, shortened: as §1
BT-474 [3] = assay: Cytotoxicity against cancer stem cells derived from human BT474 cells assessed as cancer stem cell death at 20 uM after 3 days by MTS assay; format: functional
Procedure, shortened: (§2)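 CSCs were isolated from BT-474 using ALDH1 activity as the stemness marker. They were grown in ultra-low adhesion wells for 4 days to form spheroids. Spheroids were then exposed to compounds (0–20 µM) for 3 days. Viability was read by MTS assay and expressed as % of untreated control.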

JIMT-1 [4] = assay: Cytotoxicity against human JIMT1 cells assessed as cell death at 2 to 25 times CC50 after 48 hrs by MTS assay; format: functional; procedure, shortened: as §1
DU-145 [5] = assay: Cytotoxicity against human DU145 cells assessed as decrease in cell viability up to 8 uM after 48 hrs in presence of pan-caspase inhibitor QVD-OPh by MTS assay; format: functional, cell-based
Procedure, shortened: (§3)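 DU-145 and JIMT-1 cells (DMEM + 10% FBS) were treated with compounds with or without the pan-caspase inhibitor QVD-OPh (40 µM). Viability was read by MTS: cells were seeded, treated 24 h later for 48 h, given MTS (20% v/v) for 1–4 h, and read at OD490 against cell-free blanks.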

MIA PaCa-2 [6] = assay: Cytotoxicity against human MIAPaCa2 cells assessed as cell death at 2 to 25 times CC50 after 48 hrs by MTS assay; format: functional; procedure, shortened: as §1
DU-145 [7] = assay: Cytotoxicity against human DU145 cells assessed as decrease in cell viability up to 8 uM after 48 hrs in absence of pan-caspase inhibitor QVD-OPh by MTS assay; format: functional, cell-based; procedure, shortened: as §3
BT-474 [8] = assay: Disruption of cancer stem cells spheroids derived from human BT474 cells at 20 uM after 3 days by microscopic analysis; format: functional, cell-based
Procedure, shortened: (§4)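 Cancer stem cells were isolated from BT-474 by ALDH1 activity. Equal numbers were seeded in ultra-low-adhesion wells and grown to spheroids. Spheroids were then incubated with or without compounds for 3 days. Spheroid integrity was assessed by light microscopy (×10). Viability was measured in parallel by MTS.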

JIMT-1 [9] = assay: Cytotoxicity against human JIMT1 cells assessed as decrease in cell viability up to 8 uM after 48 hrs in absence of pan-caspase inhibitor QVD-OPh by MTS assay; format: functional, cell-based; procedure, shortened: as §3
DU-145 [10] = assay: Cytotoxicity against human DU145 cells assessed as cell death at 2 to 25 times CC50 after 48 hrs by MTS assay; format: functional; procedure, shortened: as §1
JIMT-1 [11] = assay: Cytotoxicity against human JIMT1 cells assessed as decrease in cell viability up to 8 uM after 48 hrs in presence of pan-caspase inhibitor QVD-OPh by MTS assay; format: functional, cell-based; procedure, shortened: as §3
MDA-MB-231 [12] = assay: Cytotoxicity against human MDA-MB-231 cells assessed as cell death at 2 to 25 times CC50 after 48 hrs by MTS assay; format: functional; procedure, shortened: as §1
BT-474 [13] = assay: Cytotoxicity against cancer stem cells derived from human BT474 cells assessed as cancer stem cell death at 7.5 uM after 3 days by MTS assay; format: functional; procedure, shortened: as §2
DU-145 [14] = assay: Cytotoxicity against human DU145 cells assessed as decrease in cell viability after 48 hrs by MTS assay; format: functional; settings: DU-145, 48 h
Procedure, shortened: (§5)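 Cells were seeded at equal numbers and, after 24 h, exposed to compounds (0–30 µM) for 48 h. MTS reagent (20% v/v) was then added for 1–4 h, and OD490 was read. Cell-free medium wells served as blanks. Media were DMEM/F12 + 10% FBS for BT-474; DMEM + 10% FBS for DU-145 and MDA-MB-231; and DMEM + 10% FBS + 2.5% horse serum for MiaPaCa-2. Values are mean ± SD, n=6.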

MIA PaCa-2 [15] = assay: Cytotoxicity against human MIAPaCa2 cells assessed as cell death at 7.5 uM after 48 hrs by MTS assay; format: functional; procedure, shortened: as §1
DU-145 [16] = assay: Induction of membrane lysis in human DU145 cells at 6 uM after 6 hrs by EthD-1 staining based fluorescence microscopic analysis; format: functional, cell-based
Procedure, shortened: (§6)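 DU-145 cells were incubated with compounds at 6 µM for 6 h. They were then stained with cell-impermeant ethidium homodimer-1 and examined by fluorescence microscopy for cell rounding and red DNA staining. Cells given 0.01% Triton X-100 for 10 min served as the lysis control.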

JIMT-1 [17] = assay: Induction of membrane lysis in human JIMT1 cells at 4 uM after 6 hrs by EthD-1 staining based fluorescence microscopic analysis; format: functional, cell-based
MDA-MB-231 [18] = assay: Cytotoxicity against human MDA-MB-231 cells assessed as cell death at 7.5 uM after 48 hrs by MTS assay; format: functional; procedure, shortened: as §1
DU-145 [19] = assay: Induction of cell death in human DU145 cells assessed as rounding up of cells at 6 uM after 6 hrs fluorescence microscopic analysis; format: functional, cell-based; procedure, shortened: as §6
DU-145 [20] = assay: Cytotoxicity against human DU145 cells assessed as cell death at 7.5 uM after 48 hrs by MTS assay; format: functional; procedure, shortened: as §1
BT-474 [21] = assay: Cytotoxicity against human BT474 cells assessed as cell death at 7.5 uM after 48 hrs by MTS assay; format: functional; procedure, shortened: as §1
Erythrocyte = assay: Induction of hemolysis in sheep erythrocytes at 30 uM after 30 mins by spectrophotometric analysis; format: functional, Ovis aries
BT-474 [22] = assay: Disruption of cancer stem cells spheroids derived from human BT474 cells at >=5 uM after 3 days by microscopic analysis; format: functional, cell-based; procedure, shortened: as §4
PC-3 [23] = assay: Cytotoxicity against human PC3 cells assessed as cell death at 7.5 uM after 48 hrs by MTS assay; format: functional; procedure, shortened: as §1
JIMT-1 [24] = assay: Induction of cell death in human JIMT1 cells assessed as rounding up of cells at 4 uM after 6 hrs by fluorescence microscopic analysis; format: functional, cell-based
MIA PaCa-2 [25] = assay: Cytotoxicity against human MIAPaCa2 cells assessed as decrease in cell viability after 48 hrs by MTS assay; format: functional; settings: MIA PaCa-2, 48 h; procedure, shortened: as §5
BXPC-3 = assay: Induction of cell death in human BxPC3 cells assessed as clear large vacuole formation at 5 uM after 4 hrs
MDA-MB-231 [26] = assay: Cytotoxicity against human MDA-MB-231 cells assessed as decrease in cell viability after 48 hrs by MTS assay; format: functional; settings: MDA-MB-231, 48 h; procedure, shortened: as §5
BT-474 [27] = assay: Cytotoxicity against human BT474 cells assessed as decrease in cell viability after 48 hrs by MTS assay; format: functional; settings: BT-474, 48 h; procedure, shortened: as §5
JIMT-1 [28] = assay: Cytotoxicity against human JIMT1 cells assessed as cell death at 7.5 uM after 48 hrs by MTS assay; format: functional; procedure, shortened: as §1
[29] = Stability in bovine liver extracts assessed as bovine liver glycosidase mediated compound cleavage by TLC analysis; format: ADME, Bos taurus; settings: cattle
Procedure, shortened: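 A bovine liver glycosidase fraction in 0.05 M sodium citrate pH 5.0 was combined with 0.2 M citrate pH 4.4 buffer, substrate (30 mM stock) and Triton X-100 (10% stock) for solubilization. Controls were no enzyme and a β-D-glucose-based GAEL. After 1 h, methanol was added, the mixture was centrifuged, and the supernatant was analysed by TLC. Run in quadruplicate.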

BT-474 [30] = assay: Disruption of cancer stem cells spheroids derived from human BT474 cells at >=7.5 uM after 3 days by microscopic analysis; format: functional, cell-based; procedure, shortened: as §4

COc1cccc2c1C(=O)c1c(O)c3c(c(O)c1C2=O)C[C@@](O)(C(=O)CO)C[C@@H]3O[C@H]1C[C@H](N)[C@H](O)[C@H](C)O1.Cl [DOXORUBICIN HYDROCHLORIDE]
inactive: Activity (DU-145 [5]) | Activity (BT-474 [8]) | Activity (JIMT-1 [11])
72%: Activity (BT-474 [3])
<90%: Activity (BT-474 [1]) | Activity (PC-3 [2]) | Activity (JIMT-1 [4]) | Activity (MIA PaCa-2 [6]) | Activity (DU-145 [10]) | Activity (MDA-MB-231 [12])
75%: Activity (BT-474 [13])
active: Activity (DU-145 [7]) | Activity (JIMT-1 [9])

CCCCCCCCCCCCCCCCOC[C@H](CO[C@@H]1O[C@@H](CN)[C@H](OCc2ccccc2)[C@@H](O)[C@@H]1N)OC
inactive: Activity (DU-145 [16]) | Activity (JIMT-1 [17])
Stable: Stability [29]
<5%: Activity (Erythrocyte)
>95%: Activity (MIA PaCa-2 [15]) | Activity (MDA-MB-231 [18]) | Activity (DU-145 [20]) | Activity (BT-474 [21]) | Activity (PC-3 [23]) | Activity (BT-474 [13]) | Activity (JIMT-1 [28])
2 to 6 µM: CC50 (DU-145 [14]) | CC50 (MIA PaCa-2 [25]) | CC50 (MDA-MB-231 [26]) | CC50 (BT-474 [27])
active: Activity (DU-145 [5]) | Activity (DU-145 [7]) | Activity (DU-145 [19]) | Activity (BT-474 [22]) | Activity (JIMT-1 [9]) | Activity (JIMT-1 [11]) | Activity (JIMT-1 [24]) | Activity (BXPC-3)

CCCCCCCCCCCCCCCCOC[C@H](CO[C@@H]1O[C@H](CN)[C@@H](OCc2ccccc2)[C@H](O)[C@H]1N)OC
2 to 6 µM: CC50 (DU-145 [14]) | CC50 (MIA PaCa-2 [25]) | CC50 (MDA-MB-231 [26]) | CC50 (BT-474 [27])
<5%: Activity (Erythrocyte)
inactive: Activity (DU-145 [16]) | Activity (JIMT-1 [17])
>95%: Activity (MIA PaCa-2 [15]) | Activity (MDA-MB-231 [18]) | Activity (DU-145 [20]) | Activity (BT-474 [21]) | Activity (PC-3 [23]) | Activity (BT-474 [13]) | Activity (JIMT-1 [28])
active: Activity (DU-145 [19]) | Activity (BT-474 [22]) | Activity (JIMT-1 [24])

CCCCCCCCCCCCCCCCOC[C@H](CO[C@@H]1O[C@H](CO)[C@@H](O)[C@H](O)[C@H]1N)OC
active: Activity (BT-474 [30])
Stable: Stability [29]
<5%: Activity (Erythrocyte)
6.5 to 13 µM: CC50 (DU-145 [14]) | CC50 (MIA PaCa-2 [25]) | CC50 (MDA-MB-231 [26]) | CC50 (BT-474 [27])
